The source made the active and inactive calls. No cut-off for these calls is given here.
Tests used:
PC-9 [1] = experiment: Induction of apoptosis in human PC-9 cells assessed as late apoptotic cells at 0.1 uM for 48 hrs by annexin V/PI staining based flow cytometric analysis in presence of PTEN-siRNA relative to control; format: functional
Procedure, shortened: (§1)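 PC9 cells given PTEN siRNA or scramble siRNA, then Erlotinib 0.1 μM for 48 h. Apoptosis by Annexin V–FITC/PI staining for 5 min at room temperature in the dark, read by flow cytometry.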

PC-9 [2] = experiment: Induction of apoptosis in human PC-9 cells assessed as necrotic cells at 0.1 uM for 48 hrs by annexin V/PI staining based flow cytometric analysis in presence of PTEN-siRNA relative to control; format: functional; procedure, shortened: as §1
PC-9/ER [3] = experiment: Induction of apoptosis in human PC-9/ER cells assessed as late apoptotic cells at 1 uM for 48 hrs by annexin V/PI staining based flow cytometric analysis in presence of scramble non-target siRNA (reference value: 4.2%); format: functional
PC-9/ER [4] = experiment: Induction of apoptosis in human PC-9/ER cells assessed as viable cells at 1 uM for 48 hrs by annexin V/PI staining based flow cytometric analysis (reference value: 91.4%); format: functional; settings: read-out: Activity
PC-9/ER [5] = experiment: Induction of apoptosis in human PC-9/ER cells assessed as necrotic cells at 1 uM for 48 hrs by annexin V/PI staining based flow cytometric analysis relative to control; format: functional
Procedure, shortened: (§2)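 PC9/ER cells given a PTEN expression vector or mock vector, then Erlotinib 1 μM for 48 h. Cells stained with Annexin V–FITC/PI (5 min, room temperature, dark) and analyzed by flow cytometry.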

PC-9/ER [6] = experiment: Induction of apoptosis in human PC-9/ER cells assessed as necrotic cells at 1 uM for 48 hrs by annexin V/PI staining based flow cytometric analysis in presence of PTEN vector relative to control; format: functional; procedure, shortened: as §2
PC-9/ER [7] = experiment: Induction of apoptosis in human PC-9/ER cells assessed as late apoptotic cells at 1 uM for 48 hrs by annexin V/PI staining based flow cytometric analysis in presence of PTEN vector relative to control; format: functional; procedure, shortened: as §2
PC-9/ER [8] = experiment: Induction of apoptosis in human PC-9/ER cells assessed as early apoptotic cells at 1 uM for 48 hrs by annexin V/PI staining based flow cytometric analysis in presence of scramble non-target siRNA (reference value: 1.3%); format: functional
PC-9/ER [9] = experiment: Induction of apoptosis in human PC-9/ER cells assessed as late apoptotic cells at 1 uM for 48 hrs by annexin V/PI staining based flow cytometric analysis in presence of […] siRNA (reference value: 4.2%); format: functional
PC-9/ER [10] = experiment: Induction of apoptosis in human PC-9/ER cells assessed as necrotic cells at 1 uM for 48 hrs by annexin V/PI staining based flow cytometric analysis (reference value: 2.1%); format: functional
PC-9 [11] = experiment: Induction of apoptosis in human PC-9 cells assessed as late apoptotic cells at 0.1 uM for 48 hrs by annexin V/PI staining based flow cytometric analysis relative to control; format: functional; procedure, shortened: as §1
PC-9/ER [12] = experiment: Induction of apoptosis in human PC-9/ER cells assessed as late apoptotic cells at 1 uM for 48 hrs by annexin V/PI staining based flow cytometric analysis (reference value: 5.7%); format: functional
PC-9 [13] = experiment: Induction of apoptosis in human PC-9 cells assessed as viable cells at 0.1 uM for 48 hrs by annexin V/PI staining based flow cytometric analysis in presence of PTEN-siRNA relative to control; format: functional; settings: read-out: Activity; procedure, shortened: as §1
PC-9 [14] = experiment: Induction of apoptosis in human PC-9 cells assessed as early apoptotic cells at 0.1 uM for 48 hrs by annexin V/PI staining based flow cytometric analysis relative to control; format: functional; procedure, shortened: as §1
PC-9/ER [15] = experiment: Induction of apoptosis in human PC-9/ER cells assessed as viable cells at 1 uM for 48 hrs by annexin V/PI staining based flow cytometric analysis in presence of […] siRNA (reference value: 92.2%); format: functional; settings: read-out: Activity
PC-9/ER [16] = experiment: Induction of apoptosis in human PC-9/ER cells assessed as early apoptotic cells at 1 uM for 48 hrs by annexin V/PI staining based flow cytometric analysis relative to control; format: functional; procedure, shortened: as §2
PC-9/ER [17] = experiment: Induction of apoptosis in human PC-9/ER cells assessed as viable cells at 1 uM for 48 hrs by annexin V/PI staining based flow cytometric analysis in presence of PTEN vector relative to control; format: functional; settings: read-out: Activity; procedure, shortened: as §2
PC-9 [18] = experiment: Induction of apoptosis in human PC-9 cells assessed as necrotic cells at 0.1 uM for 48 hrs by annexin V/PI staining based flow cytometric analysis relative to control; format: functional; procedure, shortened: as §1
PC-9/ER [19] = experiment: Induction of apoptosis in human PC-9/ER cells assessed as necrotic cells at 1 uM for 48 hrs by annexin V/PI staining based flow cytometric analysis in presence of […] siRNA (reference value: 2.3%); format: functional
PC-9 [20] = experiment: Induction of apoptosis in human PC-9 cells assessed as viable cells at 0.1 uM for 48 hrs by annexin V/PI staining based flow cytometric analysis relative to control; format: functional; settings: read-out: Activity; procedure, shortened: as §1
PC-9/ER [21] = experiment: Induction of apoptosis in human PC-9/ER cells assessed as early apoptotic cells at 1 uM for 48 hrs by annexin V/PI staining based flow cytometric analysis (reference value: 0.9%); format: functional
PC-9/ER [22] = experiment: Antitumor activity against human PC-9/ER cells xenografted in SCID mouse assessed as inhibition of tumor growth at 12.5 mg/kg, ip daily for 3 weeks; format: functional, organism-based
Procedure, shortened: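 Male SCID mice, 7–8 weeks old, injected s.c. in the right flank with 5 × 10^6 PC9/ER cells in PBS. At an average tumor volume of 50 mm3, randomized into groups of n = 6: saline, UNC0642 2.5 mg/kg bid i.p., Erlotinib 12.5 mg/kg/day i.p., or both. Tumor volume tracked and body weight recorded; tumors weighed after sacrifice at 3 weeks.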

PC-9/ER [23] = experiment: Induction of apoptosis in human PC-9/ER cells assessed as early apoptotic cells at 1 uM for 48 hrs by annexin V/PI staining based flow cytometric analysis in presence of PTEN vector relative to control; format: functional; procedure, shortened: as §2
PC-9/ER [24] = experiment: Antiproliferative activity against human PC-9/ER cells assessed as reduction in cell survival rate pretreated with UNC0638 followed by compound addition upto 1 uM incubated for 48 hrs by MTT assay; format: functional, cell-based
Procedure, shortened: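 PC9/ER cells pretreated with UNC0638 (100 nM), DMSO as control, then given Erlotinib at a range of concentrations for 48 h. Viability by MTT: 4 h at 37 °C, formazan dissolved in DMSO, absorbance at 570 nm.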

PC-9/ER [25] = experiment: Induction of apoptosis in human PC-9/ER cells assessed as late apoptotic cells at 1 uM for 48 hrs by annexin V/PI staining based flow cytometric analysis relative to control; format: functional; procedure, shortened: as §2
PC-9/ER [26] = experiment: Induction of apoptosis in human PC-9/ER cells assessed as viable cells at 1 uM for 48 hrs by annexin V/PI staining based flow cytometric analysis relative to control; format: functional; settings: read-out: Activity; procedure, shortened: as §2
PC-9 [27] = experiment: Induction of apoptosis in human PC-9 cells assessed as early apoptotic cells at 0.1 uM for 48 hrs by annexin V/PI staining based flow cytometric analysis in presence of PTEN-siRNA relative to control; format: functional; procedure, shortened: as §1
PC-9/ER [28] = experiment: Induction of apoptosis in human PC-9/ER cells assessed as viable cells at 1 uM for 48 hrs by annexin V/PI staining based flow cytometric analysis in presence of scramble non-target siRNA (reference value: 92.2%); format: functional; settings: read-out: Activity
PC-9/ER [29] = experiment: Induction of apoptosis in human PC-9/ER cells assessed as necrotic cells at 1 uM for 48 hrs by annexin V/PI staining based flow cytometric analysis in presence of scramble non-target siRNA (reference value: 2.3%); format: functional
PC-9/ER [30] = experiment: Induction of apoptosis in human PC-9/ER cells assessed as early apoptotic cells at 1 uM for 48 hrs by annexin V/PI staining based flow cytometric analysis in presence of […] siRNA (reference value: 1.3%); format: functional

`C#Cc1cccc(Nc2ncnc3cc(OCCOC)c(OCCOC)cc23)c1` [ERLOTINIB] showed an Activity (PC-9 [1]) of 6.6%, an Activity (PC-9 [2]) of 1.6% and an Activity (PC-9/ER [3]) of 9.8%. The viability at 1 µM (PC-9/ER [4]) was 77.8%, the Activity (PC-9/ER [5]) was 1.6% and the Activity (PC-9/ER [6]) was 1.5%. For the same compound, the Activity (PC-9/ER [7]) was 5.7%, the Activity (PC-9/ER [8]) was 1.3% and the Activity (PC-9/ER [9]) was 17.5%. It also gave an Activity (PC-9/ER [10]) of 4.9%, an Activity (PC-9 [11]) of 18.8% and an Activity (PC-9/ER [12]) of 14.5%. It also gave a viability at 0.1 µM (PC-9 [13]) of 76.5%, an Activity (PC-9 [14]) of 17.9% and a viability at 1 µM (PC-9/ER [15]) of 77.4%. For the same compound, the Activity (PC-9/ER [16]) was 4.9%, the viability at 1 µM (PC-9/ER [17]) was 70.1% and the Activity (PC-9 [18]) was 5.1%. For the same compound, the Activity (PC-9/ER [19]) was 4.5%, the viability at 0.1 µM (PC-9 [20]) was 58.2% and the Activity (PC-9/ER [21]) was 2.8%. For the same compound, the Activity (PC-9/ER [22]) was “inactive”, the Activity (PC-9/ER [23]) was 22.7% and the Activity (PC-9/ER [24]) was “Active”. For the same compound, the Activity (PC-9/ER [25]) was 6.4%, the viability at 1 µM (PC-9/ER [26]) was 87.1% and the Activity (PC-9 [27]) was 15.3%. The viability at 1 µM (PC-9/ER [28]) was 82.7%, the Activity (PC-9/ER [29]) was 6.2% and the Activity (PC-9/ER [30]) was 0.6%.
